Test results published in ChEMBL document CHEMBL5154815, “A Series of Substituted Bis-Aminotriazines Are Activators of the Natriuretic Peptide Receptor C” (J Med Chem, 2022).
Activity calls are given as the source filed them. No cut-off for these calls is given here.

Experiments:
[1] = biological target: T1, Atrial natriuretic peptide receptor 2 (Homo sapiens) (UniProt P20594); test: Agonist activity at NPRB in human HeLa cells assessed as increased cGMP formation at 1 uM incubated for 30 mins in presence of IBMX by ELISA; assay type: cell-based; settings: filed as agonist
T1 sequence (whole entry): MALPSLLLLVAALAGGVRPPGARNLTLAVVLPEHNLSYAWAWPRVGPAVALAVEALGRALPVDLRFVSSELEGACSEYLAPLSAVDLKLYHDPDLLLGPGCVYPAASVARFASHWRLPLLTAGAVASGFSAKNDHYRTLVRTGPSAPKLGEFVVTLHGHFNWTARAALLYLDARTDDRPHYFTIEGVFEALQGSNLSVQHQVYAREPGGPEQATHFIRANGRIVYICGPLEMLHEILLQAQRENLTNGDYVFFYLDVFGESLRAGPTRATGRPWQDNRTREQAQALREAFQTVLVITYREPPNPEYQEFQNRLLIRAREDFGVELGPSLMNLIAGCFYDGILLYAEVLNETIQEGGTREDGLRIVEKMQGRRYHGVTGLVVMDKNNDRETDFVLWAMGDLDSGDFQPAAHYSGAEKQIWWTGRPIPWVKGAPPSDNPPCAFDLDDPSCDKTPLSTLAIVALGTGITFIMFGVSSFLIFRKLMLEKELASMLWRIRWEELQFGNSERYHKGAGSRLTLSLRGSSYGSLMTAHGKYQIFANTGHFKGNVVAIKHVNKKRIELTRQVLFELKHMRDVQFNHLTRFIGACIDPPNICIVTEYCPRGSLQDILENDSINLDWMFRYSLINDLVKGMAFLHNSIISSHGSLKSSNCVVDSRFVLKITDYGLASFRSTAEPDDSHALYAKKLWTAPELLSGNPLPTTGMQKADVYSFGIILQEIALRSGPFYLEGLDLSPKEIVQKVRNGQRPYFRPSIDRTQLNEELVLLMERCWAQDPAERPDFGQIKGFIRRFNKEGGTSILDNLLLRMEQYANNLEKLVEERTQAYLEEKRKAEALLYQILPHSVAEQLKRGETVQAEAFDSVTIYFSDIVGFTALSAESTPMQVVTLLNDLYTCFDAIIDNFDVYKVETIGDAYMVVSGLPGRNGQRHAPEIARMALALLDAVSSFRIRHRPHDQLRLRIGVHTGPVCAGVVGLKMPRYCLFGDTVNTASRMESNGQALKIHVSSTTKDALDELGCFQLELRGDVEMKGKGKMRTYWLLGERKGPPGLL
Outline: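 HeLa cells grown in high-glucose DMEM with 10% heat-inactivated bovine serum, penicillin and streptomycin at 5% CO2. Medium was changed on the assay day, then cells equilibrated 4 h. ANP, CNP and cANF4–23 (1 μM) or test compounds (10 μM) were added with IBMX (1 mM) for 30 min. Lysis used 1% Triton-X/0.1 M HCl. Supernatant cGMP was read by ELISA and normalized to BCA protein; points are independent biological replicates.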

[2] = Stability in Sprague-Dawley rat hepatocytes assessed as clearance per […] at 1 uM after 20 mins by LC-MS/MS analysis; assay type: ADME, cell-based, Hepatocyte
[3] = Solubility of compound in PBS at 10 mM after 3 hrs by UV analysis; settings: buffer, 10000 µM
[4] = biological target: T2, Atrial natriuretic peptide receptor 3 (Rattus norvegicus, UniProt P41740); test: Agonist activity at NPRC in rat small mesenteric arteries assessed as vasorelaxation by Organ bath assay; assay type: tissue-based, Artery
T2 sequence (P41740 whole entry): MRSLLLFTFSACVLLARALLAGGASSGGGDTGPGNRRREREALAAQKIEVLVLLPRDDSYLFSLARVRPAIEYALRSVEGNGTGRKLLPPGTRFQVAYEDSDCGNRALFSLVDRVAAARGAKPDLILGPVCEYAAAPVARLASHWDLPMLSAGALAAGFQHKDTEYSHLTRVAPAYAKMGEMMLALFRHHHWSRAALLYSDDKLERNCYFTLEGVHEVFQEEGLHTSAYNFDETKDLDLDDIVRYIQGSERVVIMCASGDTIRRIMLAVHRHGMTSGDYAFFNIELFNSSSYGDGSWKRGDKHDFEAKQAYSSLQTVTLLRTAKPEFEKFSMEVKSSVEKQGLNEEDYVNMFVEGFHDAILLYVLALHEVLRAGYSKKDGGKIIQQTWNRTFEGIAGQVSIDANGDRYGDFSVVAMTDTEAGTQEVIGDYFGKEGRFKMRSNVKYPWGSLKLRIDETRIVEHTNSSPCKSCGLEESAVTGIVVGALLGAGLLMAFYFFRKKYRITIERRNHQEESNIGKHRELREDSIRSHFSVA

[5] = biological target: T2, Atrial natriuretic peptide receptor 3; test: Agonist activity at NPRC in rat aorta assessed as vasorelaxation by Organ bath assay; assay type: tissue-based
[6] = Permeability of the compound in PBS at pH 7.4 incubated for 5 hrs by LC/MS based PAMPA assay; settings: pH 7.4, 5 h
Cytochrome P450 2C9 = Cytochrome P450 2C9 (Homo sapiens, UniProt P11712); test: Inhibition of CYP2C9 in human liver microsomes using diclofenac as substrate preincubated for 10 mins followed by NADPH addition and measured after 10 mins by LC/MS/MS analysis
Sequence of Cytochrome P450 2C9 (P11712 whole entry): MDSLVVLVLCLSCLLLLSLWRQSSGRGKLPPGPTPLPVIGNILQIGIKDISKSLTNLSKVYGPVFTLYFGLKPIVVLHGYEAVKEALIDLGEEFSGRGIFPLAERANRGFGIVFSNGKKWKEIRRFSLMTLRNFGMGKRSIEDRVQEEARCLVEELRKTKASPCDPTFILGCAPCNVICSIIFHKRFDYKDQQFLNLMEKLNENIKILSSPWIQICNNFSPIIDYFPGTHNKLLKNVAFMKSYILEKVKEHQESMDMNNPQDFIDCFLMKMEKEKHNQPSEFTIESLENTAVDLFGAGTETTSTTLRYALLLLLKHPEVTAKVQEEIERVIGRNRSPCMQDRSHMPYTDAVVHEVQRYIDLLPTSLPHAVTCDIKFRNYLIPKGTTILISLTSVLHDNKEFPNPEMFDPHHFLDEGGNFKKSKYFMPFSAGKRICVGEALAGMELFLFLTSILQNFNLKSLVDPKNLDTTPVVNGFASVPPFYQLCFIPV

[7] = Stability of compound in pooled human plasma assessed as half life measured upto 120 mins by LC/MS/MS analysis; settings: 2 h
[8] = Protein binding in human plasma by equilibrium dialysis assay
Cytochrome P450 2C19 = Cytochrome P450 2C19 (Homo sapiens, UniProt P33261); test: Inhibition of CYP2C19 in human liver microsomes using S-mephenytoin as substrate preincubated for 10 mins followed by NADPH addition and measured after 20 mins by LC/MS/MS analysis
Sequence of Cytochrome P450 2C19 (P33261 whole entry): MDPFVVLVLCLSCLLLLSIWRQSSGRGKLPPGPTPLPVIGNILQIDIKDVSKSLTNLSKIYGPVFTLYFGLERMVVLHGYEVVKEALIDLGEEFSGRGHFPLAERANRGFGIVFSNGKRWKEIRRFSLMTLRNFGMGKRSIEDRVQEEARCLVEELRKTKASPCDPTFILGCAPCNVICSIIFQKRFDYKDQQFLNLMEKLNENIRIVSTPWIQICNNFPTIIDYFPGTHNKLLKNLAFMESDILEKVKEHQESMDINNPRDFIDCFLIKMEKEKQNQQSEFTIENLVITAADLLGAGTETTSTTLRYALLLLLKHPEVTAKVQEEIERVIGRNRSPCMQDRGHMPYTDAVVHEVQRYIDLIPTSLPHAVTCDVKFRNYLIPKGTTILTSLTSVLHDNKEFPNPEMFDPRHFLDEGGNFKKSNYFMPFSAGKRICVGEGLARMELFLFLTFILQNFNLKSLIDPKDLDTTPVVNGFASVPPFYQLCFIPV

Cytochrome P450 1A2 = biological target: T3, Cytochrome P450 1A2 (Homo sapiens, UniProt P05177); test: Inhibition of CYP1A2 in human liver microsomes using phenacetin as substrate preincubated for 10 mins followed by NADPH addition and measured after 10 mins by LC/MS/MS analysis
T3 sequence (P05177 whole entry): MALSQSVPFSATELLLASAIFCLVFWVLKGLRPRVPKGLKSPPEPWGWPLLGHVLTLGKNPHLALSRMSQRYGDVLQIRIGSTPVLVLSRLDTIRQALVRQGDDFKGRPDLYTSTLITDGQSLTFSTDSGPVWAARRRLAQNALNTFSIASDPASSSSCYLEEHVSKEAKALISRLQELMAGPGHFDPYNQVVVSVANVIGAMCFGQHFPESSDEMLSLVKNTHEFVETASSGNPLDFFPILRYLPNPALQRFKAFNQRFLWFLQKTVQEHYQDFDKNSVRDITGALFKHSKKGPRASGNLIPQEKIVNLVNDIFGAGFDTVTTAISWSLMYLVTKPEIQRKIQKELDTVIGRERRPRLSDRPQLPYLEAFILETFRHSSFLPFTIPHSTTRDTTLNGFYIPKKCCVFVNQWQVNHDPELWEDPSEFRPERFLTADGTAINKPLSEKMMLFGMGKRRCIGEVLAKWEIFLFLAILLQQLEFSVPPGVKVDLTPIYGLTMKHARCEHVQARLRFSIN

Cytochrome P450 2C8 = biological target: T4, Cytochrome P450 2C8 (Homo sapiens, UniProt P10632); test: Inhibition of CYP2C8 in human liver microsomes using amodiaquine as a substrate preincubated for 10 mins followed by NADPH addition and measured after 10 mins by LC/MS/MS analysis
T4 sequence (P10632 whole entry): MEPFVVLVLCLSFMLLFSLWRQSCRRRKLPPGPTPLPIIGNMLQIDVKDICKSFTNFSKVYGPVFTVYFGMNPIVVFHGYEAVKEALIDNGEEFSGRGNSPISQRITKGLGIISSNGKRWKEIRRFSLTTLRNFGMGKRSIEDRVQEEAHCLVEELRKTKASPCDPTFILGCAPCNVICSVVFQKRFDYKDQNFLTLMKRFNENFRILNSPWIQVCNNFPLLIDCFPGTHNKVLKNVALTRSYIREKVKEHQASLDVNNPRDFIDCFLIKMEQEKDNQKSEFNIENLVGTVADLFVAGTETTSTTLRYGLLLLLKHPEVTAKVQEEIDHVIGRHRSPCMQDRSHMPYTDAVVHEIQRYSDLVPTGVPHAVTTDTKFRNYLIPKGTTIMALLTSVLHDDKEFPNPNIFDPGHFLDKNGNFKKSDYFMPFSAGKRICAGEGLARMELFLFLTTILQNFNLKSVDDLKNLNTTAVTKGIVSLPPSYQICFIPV

Cytochrome P450 3A4 [9] = biological target: T5, Cytochrome P450 3A4 (Homo sapiens, UniProt P08684); test: Inhibition of CYP3A4 in human liver microsomes using midazolam as a substrate preincubated for 10 mins followed by NADPH addition and measured after 20 mins by LC/MS/MS analysis
T5 sequence (P08684 whole entry): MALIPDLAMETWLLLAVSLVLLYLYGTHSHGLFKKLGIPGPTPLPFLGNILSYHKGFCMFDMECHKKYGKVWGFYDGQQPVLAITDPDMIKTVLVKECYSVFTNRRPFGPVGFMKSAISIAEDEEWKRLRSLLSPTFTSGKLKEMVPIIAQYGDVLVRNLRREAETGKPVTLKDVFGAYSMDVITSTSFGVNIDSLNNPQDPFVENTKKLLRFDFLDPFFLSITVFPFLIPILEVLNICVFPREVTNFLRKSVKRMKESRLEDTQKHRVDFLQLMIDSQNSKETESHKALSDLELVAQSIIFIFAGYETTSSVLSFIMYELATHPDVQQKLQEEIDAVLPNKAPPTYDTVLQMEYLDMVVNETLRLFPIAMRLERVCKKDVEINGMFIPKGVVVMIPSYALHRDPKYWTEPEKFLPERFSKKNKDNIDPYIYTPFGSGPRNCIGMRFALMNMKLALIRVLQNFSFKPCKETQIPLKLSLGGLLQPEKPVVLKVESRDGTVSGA

Cytochrome P450 3A4 [10] = biological target: T5, Cytochrome P450 3A4; test: Inhibition of CYP3A4 in human liver microsomes using testosterone as a substrate preincubated for 10 mins followed by NADPH addition and measured after 10 mins by LC/MS/MS analysis
[11] = biological target: T6, Atrial natriuretic peptide receptor 3 (Homo sapiens, UniProt P17342); test: Binding affinity to CM5 sensor chip immobilized human NPR-C (27 to 541 residues) assessed as dissociation constant by surface plasmon resonance analysis
T6 sequence (P17342 whole entry): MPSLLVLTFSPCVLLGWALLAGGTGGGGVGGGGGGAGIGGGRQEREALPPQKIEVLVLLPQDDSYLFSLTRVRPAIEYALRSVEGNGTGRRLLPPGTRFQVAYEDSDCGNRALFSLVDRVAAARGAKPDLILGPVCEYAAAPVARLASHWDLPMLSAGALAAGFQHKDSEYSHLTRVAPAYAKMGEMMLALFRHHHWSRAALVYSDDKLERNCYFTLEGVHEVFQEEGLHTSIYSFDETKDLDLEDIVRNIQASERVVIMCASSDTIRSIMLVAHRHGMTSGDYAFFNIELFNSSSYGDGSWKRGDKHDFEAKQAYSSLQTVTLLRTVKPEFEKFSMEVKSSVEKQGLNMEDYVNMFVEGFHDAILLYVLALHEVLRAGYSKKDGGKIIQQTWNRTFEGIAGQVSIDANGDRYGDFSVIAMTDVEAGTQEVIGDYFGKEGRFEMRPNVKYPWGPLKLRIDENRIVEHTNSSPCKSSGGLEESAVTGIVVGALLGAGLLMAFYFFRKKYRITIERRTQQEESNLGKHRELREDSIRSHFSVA

[12] = rat, hepatocytes, 20 min, 1 µM

SMILES | Activity [1] | CLH [2] [µL/min] | solubility [3] [mg/mL] | EC50 [4] [µM] | EC50 [5] [µM] | Papp [6] | IC50 (Cytochrome P450 2C9) [µM] | t1/2 [7] [min] | PPB [8] [%] | IC50 (Cytochrome P450 2C19) [µM] | IC50 (Cytochrome P450 1A2) [µM] | IC50 (Cytochrome P450 2C8) [µM] | IC50 (Cytochrome P450 3A4 [9]) [µM] | IC50 (Cytochrome P450 3A4 [10]) [µM] | Kd [11] [µM] | t1/2 [12] [min]
CC[C@H](C)[C@@H]1NC(=O)[C@H](CCCNC(=N)N)NC(=O)[C@H](CC(=O)O)NC(=O)[C@H](CCSC)NC(=O)[C@H](CCCNC(=N)N)NC(=O)CNC(=O)CNC(=O)[C@H](Cc2ccccc2)NC(=O)[C@@H](NC(=O)[C@H](CO)NC(=O)[C@H](CO)NC(=O)[C@H](CCCNC(=N)N)NC(=O)[C@H](CCCNC(=N)N)NC(=O)[C@H](CC(C)C)NC(=O)[C@@H](N)CO)CSSC[C@@H](C(=O)N[C@@H](CC(N)=O)C(=O)N[C@@H](CO)C(=O)N[C@@H](Cc2ccccc2)C(=O)N[C@@H](CCCNC(=N)N)C(=O)N[C@@H](Cc2ccc(O)cc2)C(=O)O)NC(=O)CNC(=O)[C@H](CC(C)C)NC(=O)CNC(=O)[C@H](CO)NC(=O)[C@H](CCC(N)=O)NC(=O)[C@H](C)NC(=O)CNC1=O | Active | – | – | – | – | – | – | – | – | – | – | – | – | – | – | –
CC(=O)Nc1ccc(Nc2ncnc(N[C@@H](CC(C)C)C(=O)O)n2)cc1 | – | < 6.4 | > 71.68 | 22.2 | 6.2 | < 0.001 10^-6 cm/s | > 50 | > 60 | 85.4 | > 50 | > 50 | > 50 | > 50 | > 50 | 220 | 216.8
